Rows were chosen to be rich in hits. Some 2.3% of all compounds tested hit in one or more screens of this group.
TRPC6 inh – mouse TRPC6 channel inhibitors, primary screen, cell-based, HEK293, membrane potential dye; Short transient receptor potential channel 6 (Mus musculus), Q61143; ACh-evoked depolarization; active compounds read low; B-score at 10 µM; hit rate 1.1% among 310,000;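 active means B-score under library mean minus 3 SD, initial fluorescence not abnormally high, positive integrated signal ratio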;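 further: B-score derived from integrated fluorescence ratio over the kinetic read; more negative B-score means stronger inhibition of depolarization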
Target sequence (Q61143 whole entry, looked up): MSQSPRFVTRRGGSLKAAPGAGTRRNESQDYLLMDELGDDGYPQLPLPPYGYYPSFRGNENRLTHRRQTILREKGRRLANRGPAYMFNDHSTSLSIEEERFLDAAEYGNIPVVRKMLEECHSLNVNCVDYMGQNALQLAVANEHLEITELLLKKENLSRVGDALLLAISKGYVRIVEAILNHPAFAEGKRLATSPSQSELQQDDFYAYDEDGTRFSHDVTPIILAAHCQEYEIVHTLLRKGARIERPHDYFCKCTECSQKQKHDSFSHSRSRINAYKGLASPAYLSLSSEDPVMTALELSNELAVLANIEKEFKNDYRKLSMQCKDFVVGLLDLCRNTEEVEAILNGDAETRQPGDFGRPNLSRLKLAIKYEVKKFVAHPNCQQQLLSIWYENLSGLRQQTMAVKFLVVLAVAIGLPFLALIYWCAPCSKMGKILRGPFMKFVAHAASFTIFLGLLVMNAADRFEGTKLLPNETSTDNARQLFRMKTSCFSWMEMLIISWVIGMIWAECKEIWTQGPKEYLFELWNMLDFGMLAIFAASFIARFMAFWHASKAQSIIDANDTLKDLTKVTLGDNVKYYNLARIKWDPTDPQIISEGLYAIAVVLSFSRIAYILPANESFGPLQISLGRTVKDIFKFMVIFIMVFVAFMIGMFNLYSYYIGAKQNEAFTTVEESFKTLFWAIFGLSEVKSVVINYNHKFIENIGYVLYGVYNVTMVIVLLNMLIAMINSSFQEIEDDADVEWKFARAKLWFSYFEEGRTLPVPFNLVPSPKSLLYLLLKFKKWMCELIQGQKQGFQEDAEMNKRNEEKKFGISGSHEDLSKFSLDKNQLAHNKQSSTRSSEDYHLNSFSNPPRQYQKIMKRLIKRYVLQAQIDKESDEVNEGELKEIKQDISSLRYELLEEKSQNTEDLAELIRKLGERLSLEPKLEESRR
TRPC4 PAM – positive allosteric modulators of TRPC4, primary screen, cell-based, mouse TRPC4beta, HEK293 mu-opioid, Fluo-4 calcium | DAMGO EC20, Fluo-4 Ca2+ flux; active compounds read high | B-score at 10 µM | Short transient receptor potential channel 4 (Mus musculus), Q9QUQ5 | AID 2227, 2009 | hit rate 0.42% among 310,000;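 active means B-score of calcium response area above 5 SD of library B-scores, with initial fluorescence ratio within 5 SD of library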
TRPC6 act – mouse TRPC6 channel activators, primary screen, cell-based, HEK293, membrane potential dye. Short transient receptor potential channel 6 (Mus musculus), Q61143. HEK293-TRPC6 membrane potential dye fluorescence; active compounds read high. B-score at 10 µM. hit rate 0.13% among 310,000. AID 2550, 2010;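 active means B-score of the integrated fluorescence ratio above library mean plus 3 SD, and starting fluorescence ratio within library mean plus 5 SD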;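 further: higher score means more depolarization so channel activation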
TRPC4 agonist – activators of mouse TRPC4 channel, primary screen, Fluo4 calcium, HEK293 TRPC4beta/mu-opioid cells; Short transient receptor potential channel 4 (Mus musculus), Q9QUQ5; Fluo4 calcium fluorescence; active compounds read high; B-score at 10 µM; hit rate 0.49% among 310,000; AID 2237, 2010;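 active means B-score above 5 SD of library B-scores, and initial fluorescence ratio not above library mean plus 5 SD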;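 further: positive B-score marks a calcium rise read as TRPC4 activation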
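System – HEK293 cells stably co-expressing mouse TRPC4beta and mu-opioid receptor · Signal – Fluo4 calcium-sensitive dye fluorescence, kinetic, 1 Hz baseline · Benchmarks – buffer (low) and maximal DAMGO (high) · Read-out – B score of integrated fluorescence ratio per well · Incubation – dye loading 45 min room temperature, 110 s kinetic read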
TRPC4 block – inhibitors of mouse TRPC4 channel, primary screen, Fluo4 calcium, HEK293 TRPC4beta/mu-opioid cells. B-score at 10 µM. AID 2247, 2010. DAMGO-evoked Fluo4 calcium flux; active compounds read low. Short transient receptor potential channel 4 (Mus musculus), Q9QUQ5. hit rate 0.39% among 300,000;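 active means B-score over 3 SD under the library average, no early fluorescence shift, positive overall ratio signal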
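Assay system: Stable TRPC4beta/mu-opioid receptor HEK293 cells | Reagent: DAMGO in two steps, submaximal then maximal | Compound dosing: Single concentration per test compound | Signal: Fluo4 Ca2+ flux fluorescence | Evaluation: Per-well B score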
Hits are given with their value; . = inactive.

SMILES | TRPC6 inh | TRPC4 PAM | TRPC6 act | TRPC4 agonist | TRPC4 block
Cc1cccc(C(=O)OC2CCCN(C)C2)c1C (stereo not given) | . | . | . | 95 | .
O=C(c1ccncc1)N1c2ccccc2Sc2ccccc21 | . | 26 | . | . | .
CC(C)c1ccccc1OCCCCCN1CCOCC1 | . | 13 | . | . | .
CCOCCCNCc1cn(-c2ccc(F)cc2F)nc1-c1ccccc1C | . | . | . | 77 | .
Cc1ccc(CSc2nnc(-c3cccc(S(=O)(=O)N4CCOCC4)c3)n2C2CCCC2)cc1 | . | 18 | . | . | .
CC(=O)Cn1ncc(N2CCOCC2)c(Cl)c1=O | . | . | . | . | .
O=C(NCCCN1CCCC1)c1ccc2c(c1)N(Cc1cccc(Cl)c1)C(=O)c1ccccc1S2=O (stereo not given) | . | . | . | . | .
CCN(CC)CCNC(=O)c1cc2c(-c3cccc(OC)c3)nn(C)c2s1 | . | 17 | . | . | .
Cc1ccc(NC(=O)CSc2nnc(-c3ccncc3)o2)cc1C | . | . | . | . | .
CN(CC(=O)Nc1ccc(F)cc1)C(=O)COC(=O)c1ccccc1 | . | 106 | . | . | .
CC(C)(Sc1cc(C(C)(C)C)c(O)c(C(C)(C)C)c1)Sc1cc(C(C)(C)C)c(O)c(C(C)(C)C)c1 | . | . | . | 83 | .
COc1cc(CNC2CCCC2)cc(Cl)c1OCc1ccc(F)cc1 | . | . | . | . | -7
CNC(=S)N(CCCO)Cc1cc2cc3c(cc2[nH]c1=O)OCO3 | . | . | . | . | .
CC(C)(C)NCCOCCOc1ccccc1-c1ccccc1 | . | . | . | . | .
Cc1ccc(-c2n[nH]c(=O)c3ccccc23)cc1S(=O)(=O)Nc1ccccc1 | . | 12 | . | . | .
Cc1nc2ccccc2n1Cc1ccc(Br)cc1 | . | . | . | . | -6
COC(CNC(=O)C1CC(=O)N(CCc2ccc(C)cc2)C1)OC (stereo not given) | . | . | . | . | .
CC(C)n1nnc(-c2ccc(OCc3ccccc3F)cc2)n1 | . | . | . | . | .
O=C(NCCCN1CCCC1=O)c1ccc(S(=O)(=O)Nc2cccc(C(F)(F)F)c2)cc1 | . | . | . | . | .
Nc1ncc2c(n1)-c1ccccc1CC2 | . | . | . | . | .
CCOC(=O)C1(CC2CCCCO2)CCN(Cc2cn[nH]c2-c2cccc(F)c2)CC1 (stereo not given) | . | . | . | 76 | .
O=C(CSc1ccccn1)N1CCN(c2ncc(C(F)(F)F)cc2Cl)CC1 | . | . | . | 49 | .
CSc1cccc(NC(=O)N2CCN(C)CC2)c1 | . | 28 | . | . | .
COc1ccc(C(=O)NNC(=S)NC(=O)c2ccco2)cc1 | . | . | . | 50 | .
Cc1onc(-c2ccccc2Cl)c1C(=O)NCc1nnnn1-c1ccc(F)cc1 | . | . | . | . | .
SMILES | TRPC6 inh | TRPC4 PAM | TRPC6 act | TRPC4 agonist | TRPC4 block
CC1OC(O[C@H]2CC[C@]3(C)C4C=C[C@]56OC[C@@]7(CC[C@@H](C)[C@H](C)C75)[C@H](O)C[C@@]6(C)[C@]4(C)CC[C@H]3C2(C)C)C(OC2OC(CO)C(O)C(O)C2OC2OCC(O)C(O)C2O)C(O)C1O (stereo not given in full) | . | 11 | 13 | 356 | .
CCn1c(NC(=O)/C=C/c2ccc(F)cc2)nc2ccccc21 | . | . | . | . | .
Cc1cccc(Cc2c(C)nc3c(C(=O)NCc4ccco4)cnn3c2C)c1 | . | 97 | . | . | .
Nc1nc2ccccc2n1CCOc1ccc(Br)cc1 | . | . | . | . | .
O=C1/C(=C/c2ccc(F)c(F)c2)CSc2sccc21 | . | . | . | . | .
CS(=O)(=O)N1CCN(c2ccc(NC(=O)c3cc4ccccc4o3)cc2)CC1 | . | . | . | . | .
O=C(NNC(=S)Nc1ccccc1)c1ccco1 | . | . | . | . | .
Cc1oc(-c2ccccc2F)nc1CS(=O)CC(=O)NC1CC1 (stereo not given) | . | . | . | . | .
O=C(Cc1ccc(Cl)cc1)Nc1ccccc1C(=O)N1CCCCC1 | . | . | . | . | .
Cc1c(C(=O)NCC(c2ccco2)N(C)C)oc2c(Cl)cccc12 (stereo not given) | . | . | . | . | -8
CCC(C)NCCOCCOc1ccccc1-c1ccccc1 (stereo not given) | . | . | . | . | -7
Clc1ccc(CN2C3=NCCN3c3ccccc32)cc1 | . | . | . | . | -6
COc1cccc(CN2CCNC(=O)C2CC(=O)N(C)CCc2ccccn2)c1OC (stereo not given) | . | . | . | 93 | .
N#Cc1c(N2CCCCC2)nc(N)c2c(N)nc3c(c12)CC(c1ccccc1)O3 (stereo not given) | . | . | . | . | -9
Cc1ccc(N2C(=O)N(CC(=O)Nc3cc(Cl)ccc3C)C(=O)C2C)cc1 (stereo not given) | . | . | . | . | .
CCOC(=O)N1CCC(NC(=O)CS(=O)Cc2nc(-c3ccccc3C)oc2C)CC1 (stereo not given) | . | 13 | . | . | .
Cc1ccc(-n2cc(CNCCCn3cccn3)c(-c3cccc(C)c3)n2)cc1 | . | . | . | 43 | .
COc1cc(/C=C(\C#N)c2nc3c(s2)CCCC3)ccc1O | . | . | 93 | 91 | .
CC1CC(C)CN(S(=O)(=O)c2ccc(C(=O)N(c3ccccn3)C3CCCCC3)cc2)C1 (stereo not given) | . | . | . | . | -6
Cc1ccc2[nH]c(C)c(CCN(Cc3cccnc3)C(=S)NC(C)(C)C)c2c1 | . | 16 | . | . | .
CCOc1cc(/C=C2\C(=O)ON=C2c2ccccc2)cc(Br)c1O | . | . | 17 | . | .
COc1ccc(-c2csc(N(CCCN(C)C)C(=O)c3cccs3)n2)cc1 | . | . | . | 56 | .
CCc1cc2c(CN3CCN(CCO)CC3)cc(=O)oc2cc1O | . | . | . | . | .
Cc1cc(NC(=O)C2CC(=O)N(c3ccccc3Cl)C2)no1 (stereo not given) | . | . | . | . | .
COCCn1nnnc1C(c1cccc(OC)c1OC)N1CCN(C(=O)c2ccco2)CC1 (stereo not given) | . | . | . | . | .
CCOC(=O)CN1C(=O)NC2(CCCc3ccccc32)C1=O (stereo not given) | . | . | . | . | .
Cc1ccc2nc(-c3ccccn3)c(NC3CCCC3)n2c1 | . | . | . | . | -6
COc1ccc(CN(C2CCCCC2C)S(=O)(=O)c2ccc(S(=O)(=O)N(C)C)cc2)cc1OC (stereo not given) | . | 23 | . | . | .
CCN(CC(=O)Nc1ccccc1OC)C(=O)c1ccc(NS(=O)(=O)c2ccc(C(C)=O)cc2)cc1 | . | . | . | . | .

Assay outcomes as filed in PubChem BioAssay.
